pIC50: −log10 of the molar value. Calls of active or inactive are those of the source. The calls are words filed in the database; no cut-off is given here.
Key:
OVCAR-8 [1] = experiment: Antiproliferative activity against human OVCAR8 cells at 20 uM after 72 hrs by MTT assay in presence of glutathione; type: functional, cell-based
NCI/ADR-RES [2] = experiment: Inhibition of colony formation in human NCI/ADR-RES cells after 24 hrs; type: functional, cell-based
Summary of the method: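 NCI/ADR-RES cells were seeded at 100 cells/well and left to attach overnight. Serial compound dilutions were applied for 24 h, then washed out. Colonies grew in drug-free medium for 8-10 days and were fixed with 1% glutaraldehyde and stained with 2% crystal violet, 30 min each. Colonies were imaged and counted versus untreated control; values are means of ≥3 independent experiments.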

LNCaP [3] = experiment: Antiproliferative activity against human LNCAP cells after 72 hrs by MTT assay; type: functional, cell-based
Summary of the method: (§1)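 Cells kept in exponential growth at 37 °C in humidified 5% CO2 with 2 mM L-glutamine, mycoplasma-checked. Compounds were applied over a dose range and viability was read by MTT relative to an untreated control. IC50 is the concentration giving a 50% decrease in viability. Values are mean ± SD of three independent experiments.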

NCI/ADR-RES [4] = experiment: Antiproliferative activity against human NCI/ADR-RES cells at 20 uM after 72 hrs by MTT assay; type: functional
Summary of the method: (§2)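 Each cell line in the panel was treated with 20 µM compound, with doxorubicin as reference. Exponentially growing cells were grown at 37 °C in 5% CO2. MTT read-out served as a surrogate of viable cell number, expressed as % inhibition versus an untreated control. Values are mean ± SD of three independent experiments.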

OVCAR-8 [5] = experiment: Antiproliferative activity against human OVCAR8 cells at 20 uM after 72 hrs by MTT assay in presence of N-acetylcysteine; type: functional, cell-based
[6] = Antiproliferative activity against human Caov3 cells at 20 uM after 72 hrs by MTT assay; type: functional; conditions: Caov-3, 72 h; summary of the method: as §2
NCI/ADR-RES [7] = experiment: Antiproliferative activity against human NCI/ADR-RES cells at 20 uM after 72 hrs by MTT assay in presence of N-acetylcysteine; type: functional
Summary of the method: (§3)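 NCI/ADR-RES cells were pretreated for 2 h with 5 mM N-acetylcysteine or glutathione. Compound at 20 µM was then added for 72 h, with doxorubicin as positive control. Percent inhibition was measured by MTT.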

NCI/ADR-RES [8] = experiment: Antiproliferative activity against human NCI/ADR-RES cells at 20 uM after 72 hrs by MTT assay in presence of glutathione; type: functional; summary of the method: as §3
BXPC-3 [9] = experiment: Antiproliferative activity against human BxPC3 cells at 20 uM after 72 hrs by MTT assay; type: functional; conditions: BXPC-3, 72 h; summary of the method: as §2
LNCaP [10] = experiment: Antiproliferative activity against human LNCAP cells at 20 uM after 72 hrs by MTT assay; type: functional; summary of the method: as §2
DU-145 [11] = experiment: Antiproliferative activity against human DU145 cells at 20 uM after 72 hrs by MTT assay; type: functional; conditions: DU-145, 72 h; summary of the method: as §2
DU-145 [12] = experiment: Antiproliferative activity against human DU145 cells after 72 hrs by MTT assay; type: functional, cell-based; conditions: DU-145, 72 h; summary of the method: as §1
U2OS [13] = experiment: Antiproliferative activity against human U2OS cells at 20 uM after 72 hrs by MTT assay; type: functional; summary of the method: as §2
MIA PaCa-2 [14] = experiment: Antiproliferative activity against human MIAPaCa2 cells after 72 hrs by MTT assay; type: functional, cell-based; conditions: MIA PaCa-2, 72 h; summary of the method: as §1
OVCAR-8 [15] = experiment: Antiproliferative activity against human OVCAR8 cells at 20 uM after 72 hrs by MTT assay; type: functional; conditions: OVCAR-8, 72 h; summary of the method: as §2
[16] = Antiproliferative activity against human […] cells at 20 uM after 72 hrs by MTT assay; type: functional; summary of the method: as §2
[17] = Antiproliferative activity against human […] cells after 72 hrs by MTT assay; type: functional, cell-based; summary of the method: as §1
MIA PaCa-2 [18] = experiment: Antiproliferative activity against human MIAPaCa2 cells at 20 uM after 72 hrs by MTT assay; type: functional; conditions: MIA PaCa-2, 72 h; summary of the method: as §2
PC-3 [19] = experiment: Antiproliferative activity against human PC3 cells after 72 hrs by MTT assay; type: functional, cell-based; conditions: PC-3, 72 h; summary of the method: as §1
PC-3 [20] = experiment: Antiproliferative activity against human PC3 cells at 20 uM after 72 hrs by MTT assay; type: functional; conditions: PC-3, 72 h; summary of the method: as §2
U2OS [21] = experiment: Antiproliferative activity against human U2OS cells after 72 hrs by MTT assay; type: functional, cell-based; summary of the method: as §1
BXPC-3 [22] = experiment: Antiproliferative activity against human BxPC3 cells after 72 hrs by MTT assay; type: functional, cell-based; conditions: BXPC-3, 72 h; summary of the method: as §1
OVCAR-8 [23] = experiment: Antiproliferative activity against human OVCAR8 cells after 72 hrs by MTT assay; type: functional, cell-based; conditions: OVCAR-8, 72 h; summary of the method: as §1
NCI/ADR-RES [24] = experiment: Antiproliferative activity against human NCI/ADR-RES cells after 72 hrs by MTT assay; type: functional, cell-based; summary of the method: as §1
[25] = Antiproliferative activity against human Caov3 cells after 72 hrs by MTT assay; type: functional, cell-based; conditions: Caov-3, 72 h; summary of the method: as §1
LNCaP [26] = experiment: Up-regulation of p53 expression in human LNCAP cells at 3 uM after 24 hrs by Western blot analysis; type: functional, cell-based
Summary of the method: (§4)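 LNCaP cells were treated for 24 h, then lysed. Equal protein was run on 12% SDS-PAGE and blotted to PVDF. Membranes were blocked 1 h in 5% skim milk/TBS-0.1% Tween and probed overnight at 4 °C with anti-p53 or anti-caspase-9. A secondary antibody and ECL detection followed, with GAPDH as loading control.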

LNCaP [27] = experiment: Increase of cleaved caspase-9 level in human LNCAP cells at 3 uM after 24 hrs by Western blot analysis; type: functional, cell-based; summary of the method: as §4

SMILES	inhibition (OVCAR-8 [1])	pIC50 (LNCaP [3])	inhibition at 20 µM (NCI/ADR-RES [4]) [%]	inhibition (OVCAR-8 [5])	inhibition at 20 µM [6] [%]	inhibition at 20 µM (NCI/ADR-RES [7]) [%]	inhibition at 20 µM (NCI/ADR-RES [8]) [%]	inhibition at 20 µM (BXPC-3 [9]) [%]	inhibition at 20 µM (LNCaP [10]) [%]	inhibition at 20 µM (DU-145 [11]) [%]	pIC50 (DU-145 [12])	inhibition at 20 µM (U2OS [13]) [%]	pIC50 (MIA PaCa-2 [14])	inhibition at 20 µM (OVCAR-8 [15]) [%]	inhibition at 20 µM [16] [%]	pIC50 [17]	inhibition at 20 µM (MIA PaCa-2 [18]) [%]	pIC50 (PC-3 [19])	inhibition at 20 µM (PC-3 [20]) [%]	pIC50 (U2OS [21])	other results
Cc1ccc(S(=O)(=O)Oc2ccc(NCc3ccc(Cl)cc3)c3c2C(=O)c2ccccc2C3=O)cc1	Active	5.62	80.4	Active	84.6	> 60	> 60	85.2	79.9	69.1	5.19	66.1	5.35	64.4	63.5	5.40	80.6	< 4.70	81.2	5.32	inhibition (NCI/ADR-RES [2]): Dose-dependent effect; pIC50 (BXPC-3 [22]): 5.62; pIC50 (OVCAR-8 [23]): 5.36; pIC50 (NCI/ADR-RES [24]): 5.66; pIC50 [25]: 5.60
Cc1ccc(S(=O)(=O)Oc2ccc(OCCOCCOCCO)c3c2C(=O)c2ccccc2C3=O)cc1	–	–	20.4	Active	47.3	–	–	15.3	24.5	16.8	–	44.2	–	13.1	46.9	–	53.4	–	16.6	–	–
COc1cccc2c1C(=O)c1c(O)c3c(c(O)c1C2=O)C[C@@](O)(C(=O)CO)C[C@@H]3O[C@H]1C[C@H](N)[C@H](O)[C@H](C)O1 [DOXORUBICIN]	Active	6.70	41	Active	92.6	13	21	96.2	85.8	80.6	6.70	90	> 7.00	86	83.5	5.82	88.1	6.00	6.9	6.52	Activity (LNCaP [26]): Active; pIC50 (BXPC-3 [22]): 6.40; Activity (LNCaP [27]): Active; pIC50 (OVCAR-8 [23]): 6.22; pIC50 (NCI/ADR-RES [24]): < 4.70; pIC50 [25]: > 7.00
COc1ccc(CNc2ccc(OS(=O)(=O)c3ccc(C)cc3)c3c2C(=O)c2ccccc2C3=O)cc1	Active	6.05	77.8	Active	83.1	> 60	> 60	91.5	78.7	62.2	5.66	59.8	5.72	58.2	53.3	< 4.70	81.4	5.10	46.2	5.35	inhibition (NCI/ADR-RES [2]): Dose-dependent effect; pIC50 (BXPC-3 [22]): 6.22; pIC50 (OVCAR-8 [23]): 5.10; pIC50 (NCI/ADR-RES [24]): 5.92; pIC50 [25]: 5.74
O=C1c2ccccc2C(=O)c2c(OCCOCCOCCO)ccc(OCCOCCOCCO)c21	–	–	41.5	–	16.3	–	–	17.5	38.2	17.7	–	11.1	–	37.4	6.4	–	36.1	–	16.4	–	–
Cc1ccc(S(=O)(=O)Oc2ccc(OCCOCCO)c3c2C(=O)c2ccccc2C3=O)cc1	Active	–	15.3	Active	42.7	–	–	14.5	26.7	9	–	43	–	8.5	31.4	–	35.9	–	9.9	–	–
Cc1ccc(S(=O)(=O)Oc2ccc(OCCOCCOCCOCCO)c3c2C(=O)c2ccccc2C3=O)cc1	–	–	1.7	–	48.2	–	–	11.8	40.3	21.6	–	41.9	–	5.5	47.8	–	29.5	–	23.7	–	–
O=C1c2ccccc2C(=O)c2c(OCCOCCO)ccc(OCCOCCO)c21	–	–	46.4	–	7.3	–	–	23.1	46.9	10	–	32.4	–	3.4	44.3	–	31.1	–	10.6	–	–

Source: ChEMBL document CHEMBL2440111, “Overcoming doxorubicin-resistance in the NCI/ADR-RES model cancer cell line by novel anthracene-9,10-dione derivatives” (Bioorg Med Chem Lett, 2013)
